HNF4A DNA FP: change in binding of human HNF4A to DNA, primary screen, biochemical, fluorescence polarization, FITC-DNA; Hepatocyte nuclear factor 4-alpha (Homo sapiens), P41235; 1 h; activity change, % at 10 µM; 0.3% of 360,000 active; AID 1224865, 2016; in the data active = activity change above about 30%, passing the limit was not always enough
TPT1 inh: Candida albicans TPT1 enzyme inhibitors, primary screen, biochemical, fluorescence polarization; tRNA 2'-phosphotransferase TPT1 (Candida albicans SC5314); recombinant caTPT1, FP RNA substrate dephosphorylation; inhibition, % at 5 µM; 0.81% of 300,000 active; AID 1962, 2009;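 active = inhibition above the mean of all tested compounds plus 3 SD, set per screening campaign, cut at about 24% in these data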;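 note: plate controls were DMSO alone for no effect and ferristatin control at 100 nM for full effect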
CSN deneddyl inh: inhibitors of CSN-mediated cullin deneddylation, primary screen, biochemical, fluorescence polarization, uHTS. COP9 signalosome complex subunit 5 (Homo sapiens), Q92905. Purified CSN, SCF-Nedd8-OG deneddylation. inhibition, % at 12.5 µM. 0.38% of 360,000 active. AID 651999, 2013;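 active = pattern-corrected inhibition above about 35%, with an unprinted fluorescence ratio check between 0.5 and 1.5, limit read from the data, passing the limit was not always enough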;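 note: 0% = enzyme with substrate and 100% = substrate without enzyme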
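assay system = purified human Csn5 enzyme expressed in HEK293T cells | amount = 0.24 nM enzyme | buffer or medium = Tris/NaCl/DTT buffer, pH 7.5 | reagent = 10 nM SCFSkp2-Nedd8OG | compound = one concentration, 12.5 µM, 0.25% DMSO | times = 90 min reaction at room temperature | signal = FP | read-out basis = % inhibition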
NR1D1 modulator: modulators of Rev-erb alpha DNA binding, primary screen, biochemical, FITC-DNA, fluorescence polarization, uHTS | Nuclear receptor subfamily 1 group D member 1 (Homo sapiens), P20393 | Rev-erbα–FITC-DNA binding, 90 min | activity, % at 10 µM | 0.79% of 370,000 active | AID 1259318, 2017;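 active = activity above about 14%, limit read from the data; passing the limit was not always enough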;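 note: 0% = DMSO wells with 35 nM protein and 100% = DMSO wells with 750 nM protein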
Target sequence (P20393 whole entry, looked up): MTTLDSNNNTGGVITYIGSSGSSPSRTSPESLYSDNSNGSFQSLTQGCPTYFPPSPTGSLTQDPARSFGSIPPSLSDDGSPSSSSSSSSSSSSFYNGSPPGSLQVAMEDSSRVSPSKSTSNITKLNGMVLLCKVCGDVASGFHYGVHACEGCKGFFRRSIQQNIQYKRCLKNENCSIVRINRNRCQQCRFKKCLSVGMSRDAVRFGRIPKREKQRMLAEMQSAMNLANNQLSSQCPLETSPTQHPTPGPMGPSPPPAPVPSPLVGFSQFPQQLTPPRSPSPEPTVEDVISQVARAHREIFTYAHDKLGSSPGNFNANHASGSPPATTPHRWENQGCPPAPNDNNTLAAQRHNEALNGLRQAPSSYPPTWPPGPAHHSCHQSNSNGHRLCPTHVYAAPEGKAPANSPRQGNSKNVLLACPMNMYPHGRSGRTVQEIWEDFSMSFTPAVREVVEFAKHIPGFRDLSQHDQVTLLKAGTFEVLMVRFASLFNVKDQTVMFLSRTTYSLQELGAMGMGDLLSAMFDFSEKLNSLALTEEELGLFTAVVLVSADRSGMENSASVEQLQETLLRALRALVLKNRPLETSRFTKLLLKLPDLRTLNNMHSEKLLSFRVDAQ
NR1D1 mod conf: modulators of Rev-erb alpha DNA binding, confirmation, biochemical, FITC-DNA, fluorescence polarization, single point | activation, % at 25 µM | 90 min | shares compounds with NR1D1 modulator | 61% of 3,000 active | AID 1259319, 2017;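 active = activation at or above a set limit, or at least 3 SD above the negative control mean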;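 note: 0% = 35 nM protein with DMSO and 100% = 750 nM protein high control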
RORg DNA counter: modulation of RORgamma DNA binding, dose response, counter-screen for Rev-erb alpha modulator project, biochemical, fluorescence polarization, FITC-DNA; shares compounds with NR1D1 modulator; purified RORgamma protein-FITC-DNA binding; IC50, µM; 8% of 910 active; AID 1259320, 2017;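 active = Compounds whose fitted half-maximal concentration for disrupting protein-DNA binding is below 10 micromolar; the record names Rev-erb in its text, so the target is in doubt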
* = called active by the depositor; i = inactive; x = no result given. An excerpt weighted towards active compounds, which were near 1.7% of everything screened.

SMILES	HNF4A DNA FP	TPT1 inh	CSN deneddyl inh	NR1D1 modulator	NR1D1 mod conf	others
CCCN=C(C)c1c(-c2ccccc2)[nH]n(-c2nc3ccccc3s2)c1=O	7	0	4	58*	40*	RORg DNA counter=8.5*
O=C(Nc1cccc(NC(=O)c2cccc([N+](=O)[O-])c2)n1)c1cccc([N+](=O)[O-])c1	-1	-3	3	0	x
O=C(O)CN(CCN(CC(=O)O)CC(=O)O)CC(=O)O	x	x	x	50*	3
Nc1c(C(=O)Nc2ccccc2)sc2nc(-c3ccco3)ccc12	13	18	29	-9	x
CCOc1ccc(-n2c(SCC(=O)N3CCc4ccccc43)nnc2-c2c[nH]c3ccccc23)cc1	38*	0	141*	93*	24*
COc1cc(/C=C/c2cc(C(F)(F)F)[nH]c(=O)n2)cc(OC)c1OC	-1	x	6	-4	x
CCSc1nnc(NC(=O)c2cc3c(s2)CCCC3)s1	3	0	6	33*	38*	RORg DNA counter=>40
COc1cc(N=Nc2ccc(C)cc2S(N)(=O)=O)c(C)cc1N	3	x	-2	25*	21*
Cc1cc(=O)oc2cc3oc(=O)cc(C)c3cc12	3	1	1	0	x
Cc1c(C(=O)Nc2ccc(Cl)cc2)c2ccccn2c1C(=O)c1ccc([N+](=O)[O-])cc1	5	-6	-4	-2	x
Cn1nc(-c2ccccc2)cc1NC(=O)c1ccccc1	-1	-1	-1	41*	2
Cc1ccccc1N1CCN(S(=O)(=O)c2ccc3c(c2)n(C)c(=O)c(=O)n3C)CC1	x	x	x	3	x
COc1ccc2cc(C#N)c(Nc3cccc(F)c3)nc2c1	1	2	0	55*	42*	RORg DNA counter=>40
O=C(COC(=O)c1ccc2ccccc2c1)Nc1ncc(C(F)(F)F)cc1Cl	2	2	2	34*	13
CCNc1nc(N)c([N+](=O)[O-])c(Nc2cccc(Cl)c2)n1	x	x	x	-10	x
CN(/N=C/c1cccnc1)c1cnn(-c2ccc(F)c(Cl)c2)c(=O)c1Cl	2	0	7	26*	6
CCOC(=O)c1nn(-c2ccc(C)cc2)c(=O)cc1OCC(=O)Nc1cc(C)ccc1OC	2	-2	2	2	x
COC(=O)c1ccc2c(=O)n3c(nc2c1)SCC(c1ccccc1)=N3	-1	1	-5	80*	4
COc1ccc(C(=O)COC(=O)c2cc(S(=O)(=O)N3CCCCC3)ccc2N2CCOCC2)c(OC)c1	-1	0	-2	18*	12
COC(=O)c1cc2c(c3c4ccccc4n(S(=O)(=O)c4ccccc4)c13)C(=O)N(Cc1ccc(N(C)C)cc1)C2	x	x	x	-3	x
Nc1cc2ccccc2cc1NS(=O)(=O)N1CCCCC1	x	x	x	3	x
CCN1C(=O)C2(C(C#N)=C(N)Oc3cc(C)oc(=O)c32)c2ccccc21 (centres undefined)	6	0	26	2	x
COC(=O)c1sc(NC(=O)C(C)C)c(C(=O)OC)c1C	0	1	-4	22*	5
CCCOC(=O)c1cc(-c2ccc(C=O)o2)ccc1Cl	1	1	-12	1	x
COc1nc(-c2ccc(Cl)cc2)ccc1-c1noc(-c2ccco2)n1	4	1	4	31*	1
SMILES	HNF4A DNA FP	TPT1 inh	CSN deneddyl inh	NR1D1 modulator	NR1D1 mod conf	others
Cc1cccc2c(C(=O)Nn3cnnc3)cc(-c3ccccc3Cl)nc12	0	3	-6	-3	x
C/C=C(/C(=C/C)c1ccc(O)cc1)c1ccc(O)cc1	-2	1	25	31*	40*	RORg DNA counter=>40
Cc1cc(Cl)ccc1Oc1ncc(-c2ccc(Cl)cc2)cn1	-3	-1	0	24*	18*
COc1cccc(N2CC(=O)Nc3c(oc4nc(-c5ccccc5)cc(C)c34)C2=O)c1	2	-3	-3	18	x
CCOC(=O)CNC(=O)C(Cc1ccc2c(c1)OCO2)NC(C)=O (centres undefined)	x	x	x	7	x
COC(=O)[C@]12C[C@H](CC(=O)N3CCN(C(=O)c4ccco4)CC3)C(=O)N(CCC3=CCCCC3)C1=C[C@H](COCc1ccccc1)O[C@@H]2C	x	x	x	3	x
CCn1c(=O)n(CC(=O)N2CCC(C)CC2)c(=O)c2ccccc21	x	x	x	-11	x
CCn1c(SCC(=O)NN=Cc2c[nH]c3ccccc23)nc2ccccc21	x	x	x	0	x
Cc1nn(-c2ccccc2)c2nc(N)c(C#N)c(-c3ccc(F)cc3)c12	1	3	0	5	x
CC1(Cc2cc(Cl)ccc2C(F)(F)F)C(=O)Nc2ccc(-c3ccc(F)c(Cl)c3)cc21 (centres undefined)	3	x	0	7	x
Brc1cccc(-c2nc3cccnc3nc2-c2cccc(Br)c2)c1	-3	0	-4	14*	6
CSCSC1=C(C#N)C(c2ccc(Cl)cc2)C(C(C)=O)=C(C)N1 (centres undefined)	x	0	x	x	x
O=C(COc1ccc2c(-c3ccccc3)cc(=O)oc2c1)N1C[C@H]2C[C@@H](C1)c1cccc(=O)n1C2	3	x	-1	-2	x
COc1cc(C(=O)Nc2nnc(-c3sccc3C)s2)cc(OC)c1OC	7	1	59*	93*	117*	RORg DNA counter=>40
CCOc1ccc(/C=C2\NCCc3cc(OCC)c(OCC)cc32)cc1OCC	x	x	x	-9	x
COC(CNC(=O)c1ccc2c(=O)n(Cc3ccc(Cl)cc3)c(=S)[nH]c2c1)OC	-5	x	1	29*	12
O=C(CSc1ncnc2c1sc1ccccc12)Nc1ccc(Br)cc1	6	-2	1	293*	195*	RORg DNA counter=>40
Cc1c2oc3c(C)ccc(C(=O)OC(C)C4NC(=O)C(C(C)C)N(C)C(=O)CN(C)C(=O)C5CCCN5C(=O)C(C(C)C)NC4=O)c3nc-2c(C(=O)OC(C)C2NC(=O)C(C(C)C)N(C)C(=O)CN(C)C(=O)C3CCCN3C(=O)C(C(C)C)NC2=O)c(N)c1=O (centres undefined)	x	x	x	-8	x
CCOC(=O)c1c(NC(=O)C2CCCO2)sc(C(=O)OC(C)(C)C)c1C (centres undefined)	-3	-3	0	46*	31*
CN(C)CCNc1ccc2ncn3c4ccc(O)cc4c(=O)c1c23	-154	x	-59	20*	24*
CC1(Cc2ccccc2OC(F)(F)F)C(=O)Nc2ccc(-c3ccsc3)cc21 (centres undefined)	0	x	-6	72*	90*	RORg DNA counter=i
COc1ccc(NC(=O)N(C)C[C@@H]2OCCCC[C@@H](C)Oc3ccc(NS(C)(=O)=O)cc3C(=O)N([C@H](C)CO)C[C@@H]2C)cc1	x	x	x	-2	x
CC(C)(C)C(=O)Nc1cc(S(=O)(=O)N2CCCCC2)ccc1N1CCCCC1	-2	7	-3	39*	38*	RORg DNA counter=>40

Source: PubChem BioAssay
